Test [1] is described as follows: Cytotoxicity against human HCT116 cells assessed as growth inhibition after 72 hrs by MTT assay. The test is classed as functional. Conditions: HCT-116, 72 h. For orientation: Tetrazolium dyes change colour on reduction, which living cells bring about.
The test system of test [2] is DU-145. As to the kind of experiment: Cytotoxicity against human DU145 cells assessed as growth inhibition after 72 hrs by MTT assay. The test is classed as functional. The conditions noted are these: DU-145, 72 h.
For test [3], the system named is IGROV-1. The experiment in a line: Cytotoxicity against human IGROV1 cells assessed as growth inhibition after 72 hrs by MTT assay. The format is functional. Conditions: IGROV-1, 72 h.
Test [4] is described as follows: Cytotoxicity against human UACC62 cells assessed as growth inhibition after 72 hrs by MTT assay. The format is functional. The conditions noted are these: UACC-62, 72 h. A digest of the protocol:
(§1)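 NCI 60-cell-line panel screen. Compounds were tested at 5 concentrations in 10-fold dilution (10^-4 to 10^-8 M) across the full panel. GI50 was taken as the molar concentration giving 50% inhibition of net cell growth.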

Test [5] concerns MDA-MB-435. The experiment in a line: Cytotoxicity against human MDA-MB-435 cells assessed as growth inhibition after 72 hrs by MTT assay. The conditions noted are these: MDA-MB-435, 72 h. The test is classed as functional.
Test [6] deals with NCI-H522. As to the kind of experiment: Cytotoxicity against human NCI-H522 cells assessed as growth inhibition after 72 hrs by MTT assay. The test is classed as functional. The conditions noted are these: NCI-H522, 72 h. A digest of the protocol: as §1
In test [7] the test system is SNB-19. The experiment in a line: Cytotoxicity against human SNB19 cells assessed as growth inhibition after 72 hrs by MTT assay. The test is classed as functional. Conditions: SNB-19, 72 h. A digest of the protocol:
as §1

For test [8], the system named is MDA-MB-468. As to the kind of experiment: Cytotoxicity against human MDA-MB-468 cells assessed as growth inhibition after 72 hrs by MTT assay. The format is functional. The conditions noted are these: MDA-MB-468, 72 h.
In test [9] the test system is CCRF-CEM. The experiment in a line: Cytotoxicity against human CCRF-CEM cells assessed as growth inhibition after 72 hrs by MTT assay. The format is functional.
Test [10] in a line: Cytotoxicity against human NCI-ADR-RES cells assessed as growth inhibition after 72 hrs by MTT assay. The test is classed as functional.
Test [11] deals with Jurkat. As to the kind of experiment: Induction of apoptosis in human Jurkat cells assessed as lysosomal dysfunction at 250 to 500 nM after 24 hrs by acridine orange staining-based flow cytometry relative to control. The test is classed as functional, cell-based. A digest of the protocol: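 Jurkat cells were treated for 24 h at two concentrations, then stained with acridine orange. Flow cytometry (488 nm excitation, FL3 emission) scored red fluorescence of intact lysosomes. Mean ± SEM of at least 3 experiments, compared with control.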
(In general: Flow cytometry measures light scatter and fluorescence of single cells or particles in a stream.)

Test [12] deals with LoVo. As to the kind of experiment: Anticlonogenic activity against human LoVo cells assessed as inhibition of colony formation of cells at 0.625 to 10 uM incubated for 24 hrs followed by compound washout measured after 1 to 2 weeks by crystal violet staining-based assay. The format is functional, cell-based.
The test system of test [13] is LoVo. As to the kind of experiment: Anticlonogenic activity against human LoVo cells assessed as inhibition of colony formation of cells at 2.5 to 5 uM incubated for 24 hrs followed by compound washout measured after 1 to 2 weeks by crystal violet staining-based assay. The format is functional, cell-based.

Usually GI50 stands for the concentration that inhibits growth by half.

The source made the active and inactive calls. The rule behind the calls is not given here.

In the case of `COc1cc2nnc3c4cccnc4[nH]c3c2cc1OC`, the GI50 in test [1] came out at 130 nM; in [2] it was 2100 nM; in test [3], 1730 nM; in test [4], 2490 nM; in test [5], 2230 nM; in test [6] it was 2050 nM. The concentration for 50% growth inhibition (GI50) was 2770 nM in test [7] and 230 nM in [8].

Turning to `O=Nc1c2cccnc2n2nnc3ccc(Cl)cc3c12`, the GI50 in [9] was determined as 23 nM; in test [1] it was 190 nM; in test [2], 610 nM; in test [3], 1350 nM; in [4], 2360 nM; in test [5], 1260 nM. In addition, the GI50 in test [6] worked out at 950 nM; in [7], 3180 nM; in test [10], 430 nM; in test [8] it was 140 nM.

Consider `COc1ccc2c(c1)nnn1c3ncccc3c(N=O)c21`, for which the GI50 in [1] amounted to 60 nM; in test [2], 1860 nM; in [3] it was 110 nM; in [4] it was 850 nM; in test [5], 1940 nM; in test [6], 1250 nM. The GI50 is 6280 nM in test [7], 1420 nM in test [10] and 32 nM in [8]. Moreover, the result in [11] was inactive. Also, the inhibition entry in test [12] was “Active”.

For the molecule `COc1cc2nnn3c4ncccc4c(N=O)c3c2cc1OC`, the GI50 is less than 10 nM in test [9]; 61 nM in [1]; 1990 nM in [2]; 1940 nM in test [3]; 2920 nM in test [4]; 2380 nM in test [5]. For the same molecule, the GI50 is 4010 nM in test [6], 3840 nM in [7], 380 nM in test [10] and 160 nM in test [8]. Moreover, in test [11], the result was inactive. Moreover, the inhibition result in [13] was “Active”.

As for `COc1ccc2c(c1)nnc1c3cccnc3[nH]c21`, the GI50 came out at 210 nM in test [1]; 1880 nM in [2]; 310 nM in test [3]; 910 nM in test [4]; 1440 nM in test [5]; 1090 nM in test [6]. Moreover, the GI50 was 7610 nM in test [7], 1790 nM in test [10] and 67 nM in test [8]. In addition, the outcome in test [11] was inactive. In addition, the inhibition result in test [13] is “Active”.

(Values after ChEMBL document CHEMBL3351507, “11H-Pyrido[3',2':4,5]pyrrolo[3,2-c]cinnoline and pyrido[3',2':4,5]pyrrolo[1,2-c][1,2,3]benzotriazine: two new ring systems with antitumor activity” (2014).)
